Calls of active or inactive are those of the source.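 The calls were made as follows, unless noted: active = NADPH fluorescence slope more negative than the mean of all samples by about 3 SD, 99.7% confidence; inactive = the rest.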

The nature of assay [1]: inhibitors of TNFa-induced NFkB p65 translocation, primary screen, imaging, HUVEC, MLSMR starter and 10KST1 sets (AID 438;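 active = inhibition above 20% together with a positive visual image hit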;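 also: compound added about 3h40 before a 20 min TNFalpha stimulation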;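 as to inhibition: signal is the nuclear over cytoplasmic p65 intensity ratio per well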). As to conditions: HUVEC TNFa-induced p65 nuclear translocation; cell count: measured here: nuclei count (cytotoxicity indicator), at 2.08 µM; inhibition: at 2 µM, stronger effect = higher value, 0% TNFa-plus-vehicle, 100% no-TNFa wells.
Assay [2] in a line: inhibitors of mutant huntingtin aggregation, primary screen, imaging, exon1htt(103Q)mCFP cells, high-content imaging (AID 483;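 active = visual image review flags a hit and inhibition of aggregation exceeds 20%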;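 also: compound exposure lasted 3 days before fixation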;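 as to nuclei count: percent of the per-plate median nuclei count of sample wells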). As to conditions: exon1htt(103Q)mCFP cell line, aggregate imaging, at 2 µM; inhibition of aggregation: stronger effect = higher value; nuclei count: measured here: cell count, toxicity.
Assay [3] can be described thus: inhibitors of E-selectin induction by TNFa, primary screen, imaging, HUVEC, immunofluorescence, MLSMR starter and 10KST1 sets (AID 487;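 active = visually confirmed hit in the image check and inhibition above 20%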;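 as to inhibition: signal is fraction of cell area covered by stained E-selectin grains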;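 as to nuclei count: 100% = median nuclei count of all wells on the same plate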). The settings on record: HUVEC TNFalpha-induced E-selectin immunofluorescence imaging, at 2 µM; inhibition: stronger effect = higher value; nuclei count: measured here: cell number, toxicity.
The target in assay [4] is Voltage-gated potassium channel subunit beta-2 (Rattus norvegicus) (UniProt P62483). In words: KvBeta enzyme negative modulators, primary screen, biochemical, NADPH fluorescence (AID 622;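 active = fluorescence slope higher than the sample average by over 3 SD, cut at about -0.22 in these data, passing the limit was not always enough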;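 also: slope of raw intensity against log time taken from 70 to 1610 s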). The settings on record: recombinant KvBeta, 4-cyanobenzaldehyde reduction, at 10 µM, stronger effect = higher value.
Chain of Voltage-gated potassium channel subunit beta-2 (Rattus norvegicus) (P62483 whole entry, looked up): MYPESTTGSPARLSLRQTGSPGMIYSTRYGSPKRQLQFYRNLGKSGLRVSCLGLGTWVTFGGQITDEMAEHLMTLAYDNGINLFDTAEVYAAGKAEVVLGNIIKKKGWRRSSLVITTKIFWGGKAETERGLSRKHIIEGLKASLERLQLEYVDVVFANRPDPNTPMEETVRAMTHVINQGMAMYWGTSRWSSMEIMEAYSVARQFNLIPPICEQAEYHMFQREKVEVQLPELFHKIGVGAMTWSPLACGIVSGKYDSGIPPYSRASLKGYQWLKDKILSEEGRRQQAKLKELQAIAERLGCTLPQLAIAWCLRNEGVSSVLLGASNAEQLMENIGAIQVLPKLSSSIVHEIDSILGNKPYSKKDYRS
For assay [5] the target is unchanged. In words: KvBeta positive modulators, primary screen, biochemical, NADPH fluorescence (AID 623).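 Also: fluorescence intensity change per second fitted from 20 to 320 s.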 As to conditions: Recombinant KvBeta, NADPH fluorescence decrease slope, 10 min; at 10 µM; stronger effect = lower value.
Assay [6] deals with Muscarinic acetylcholine receptor M4 (Homo sapiens) (UniProt P08173). In words: compounds altering M4/GIRK thallium flux, either direction, primary screen, M4 allosteric agonist project, cell-based, HEK293 M4/GIRK, BTC-AM (AID 625;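 active = fluorescence slope after compound addition differing from the mean of all tested samples at 99.7% confidence, mostly higher but some lower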;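 also: thallium influx through GIRK channels coupled to M4 in HEK293 cells with BTC-AM dye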). As to conditions: at 10 µM, actives lie on both sides. An outline of the steps: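 System: HEK293 cells with M4 receptor and GIRK channels | Incubation: Cells overnight at 37 °C, BTC-AM loading 1 h, reads 2 min total | Technique: Kinetic BTC-AM fluorescence sampled at 1 Hz, 10 s pre-addition baseline | Measure: Post-addition slope, 15–24 s, of baseline-normalized fluorescence | Control set: Carbachol positive, DMSO negative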
Chain of Muscarinic acetylcholine receptor M4 (Homo sapiens) (P08173 whole entry, looked up): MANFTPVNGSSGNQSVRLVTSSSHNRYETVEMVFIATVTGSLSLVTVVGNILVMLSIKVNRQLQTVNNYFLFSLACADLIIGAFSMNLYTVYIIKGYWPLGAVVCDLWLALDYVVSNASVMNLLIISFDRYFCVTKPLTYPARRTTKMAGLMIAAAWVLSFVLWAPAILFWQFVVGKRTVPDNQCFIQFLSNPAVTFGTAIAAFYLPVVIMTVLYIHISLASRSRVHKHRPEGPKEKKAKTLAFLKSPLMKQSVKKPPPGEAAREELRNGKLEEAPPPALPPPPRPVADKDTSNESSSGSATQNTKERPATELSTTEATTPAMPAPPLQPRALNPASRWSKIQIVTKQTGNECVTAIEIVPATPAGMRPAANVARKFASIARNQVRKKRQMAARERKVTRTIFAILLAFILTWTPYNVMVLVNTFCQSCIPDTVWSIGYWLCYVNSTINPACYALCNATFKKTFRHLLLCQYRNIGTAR

Assay [7] can be described thus: inhibitors of Sendai virus-induced IRF3 signaling, primary screen, TLR/RLR signaling modifier project, cell-based, Sendai virus stimulus, luciferase, 10K MLSCN set (AID 602276;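 active = inhibition at or above 50% at 10 µM; inactive = inhibition below 50%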;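 also: firefly luciferase from ISG56 promoter only with Renilla not read in this screen; 0% = Sendai virus plus DMSO and 100% = medium plus DMSO without virus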). The settings on record: HEK293 RL24 IRF3 luciferase reporter, at 10 µM, stronger effect = higher value. In general terms: A reporter such as luciferase makes a cellular process visible.
A short description of assay [8]: inhibitors of poly I:C-induced TLR3 signaling, primary screen, cell-based, poly I:C stimulus, luciferase, 10K MLSCN set (AID 602277;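 active = inhibition of the reporter signal at or above 50%; inactive = inhibition below 50%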). As to conditions: HEK293-TLR3 RL24 IRF3 luciferase reporter, at 10 µM, stronger effect = higher value.

As for `CC(=O)N1CCc2cc(S(=O)(=O)CCC(=O)N3CCN(C(=O)c4ccco4)CC3)ccc21`, in assay [1], the cell count was found to be 519. Also, the inhibition is 2.2% (inactive) in assay [1], -51.9% (inactive) in assay [3], 12.3% (inactive) in assay [7] and 17.8% (inactive) in assay [8]. The inhibition of aggregation in assay [2] was 7.5% (inactive). In addition, the nuclei count was 105% in assay [2] and 116% in assay [3]. Moreover, the fluorescence slope was -0.413 (inactive) in assay [4] and 0.00737 (inactive) in assay [6]. For the same molecule, in assay [5], the NADPH fluorescence slope was -4e-05 (inactive).
On to `CCOC(=O)Nc1c(C(=O)OC)[nH]c2cccc(OC)c12`, for which, in assay [1], the cell count worked out at 526. The inhibition in assay [1] was -0.5% (inactive); in assay [3], -32.4% (inactive); in assay [7], -7.18% (inactive); in assay [8], -3.25% (inactive). In assay [2], the inhibition of aggregation is -15.7% (inactive). Besides, the nuclei count in assay [2] was found to be 109%; in assay [3], 126%. Moreover, the fluorescence slope is -0.478 (inactive) in assay [4] and 0.00517 (inactive) in assay [6]. The NADPH fluorescence slope in assay [5] was 3e-05 (inactive).
Turning to `CS(=O)(=O)N(CC(=O)N1CCN(c2cccc(Cl)c2)CC1)C1CCCCC1`, the cell count in assay [1] was 645. Moreover, the inhibition is -6% (inactive) in assay [1], 8.8% (inactive) in assay [3], 2.97% (inactive) in assay [7] and 0.307% (inactive) in assay [8]. For the same molecule, the inhibition of aggregation in assay [2] was 11% (inactive). Further, the nuclei count in assay [2] stood at 87.4%; in assay [3], 78.2%. Moreover, the fluorescence slope in assay [4] is -0.576 (inactive); in assay [6], 0.00576 (inactive). Moreover, the NADPH fluorescence slope in assay [5] was -4.3e-05 (inactive).
Consider `CN(CC(=O)N1CCN(C2CCCCC2)CC1)S(=O)(=O)c1cccc2nsnc12`, for which the cell count in assay [1] is 367. The inhibition was 0.8% (inactive) in assay [1], 36% (inactive) in assay [3], 13% (inactive) in assay [7] and 28.3% (inactive) in assay [8]. Besides, the inhibition of aggregation in assay [2] was -4.6% (inactive). For the same molecule, the nuclei count in assay [2] is 102%; in assay [3], 94.6%. The fluorescence slope in assay [4] was -0.379 (inactive); in assay [6], 0.00544 (inactive). Besides, the NADPH fluorescence slope in assay [5] is 8e-05 (inactive).
As to `COC(=O)Cc1c(C)nc2nc(-c3ccccc3)[nH]n2c1=O`, the cell count in assay [1] amounted to 615. In addition, the inhibition is 1.9% (inactive) in assay [1], -15.7% (inactive) in assay [3], 0.882% (inactive) in assay [7] and 6.76% (inactive) in assay [8]. Further, in assay [2], the inhibition of aggregation was 18.9% (inactive). Moreover, the nuclei count in assay [2] was 68%; in assay [3], 97.2%. In addition, the fluorescence slope in assay [4] was -0.474 (inactive); in assay [6] it was 0.00459 (inactive). Further, the NADPH fluorescence slope in assay [5] was -9.1e-06 (inactive).
With `O=C(C1CCC1)N1CCc2cc(S(=O)(=O)Nc3ccc4c(c3)OCO4)ccc21`, the cell count in assay [1] amounted to 606. Further, the inhibition was 10.1% (inactive) in assay [1], 3.5% (inactive) in assay [3], 7.48% (inactive) in assay [7] and 13.6% (inactive) in assay [8]. Moreover, the inhibition of aggregation in assay [2] was 18.8% (inactive). The results for the nuclei count in assay [2] and in assay [3] were 92% and 137%, respectively. For the same molecule, the fluorescence slope in assay [4] is -0.391 (inactive); in assay [6], 0.0066 (inactive). In addition, the NADPH fluorescence slope in assay [5] was -6.2e-05 (inactive).
As for `c1ccc2c(NC3CCCC3)nnc(NC3CCCC3)c2c1`, the cell count in assay [1] worked out at 797. The inhibition in assay [1] is 7.4% (inactive); in assay [3], -69.1% (inactive); in assay [7], 7.77% (inactive); in assay [8], 7.29% (inactive). In addition, in assay [2], the inhibition of aggregation was -6.1% (inactive). Moreover, the results for the nuclei count in assay [2] and in assay [3] were 106% and 131%, respectively. Moreover, the fluorescence slope in assay [4] is -0.419 (inactive); in assay [6], 0.00394 (inactive). The NADPH fluorescence slope in assay [5] was 2.2e-05 (inactive).
In the case of `COc1cccc(-c2cc(C(F)(F)F)n3nc(N)nc3n2)c1`, the cell count in assay [1] was determined as 814. Further, the inhibition in assay [1] was -0.8% (inactive); in assay [3], 31.9% (inactive); in assay [7], 6.21% (inactive); in assay [8], -0.814% (inactive). In addition, in assay [2], the inhibition of aggregation was 18.9% (inactive). Also, the nuclei count came to 90.5% in assay [2] and 98.9% in assay [3]. In addition, the figures for the fluorescence slope in assay [4] and in assay [6] were -0.449 (inactive) and 0.00414 (inactive), respectively. In addition, in assay [5], the NADPH fluorescence slope is -5e-05 (inactive).
For `Cc1ccc(C(C)C)c(OCCCN2CC(C)OC(C)C2)c1` (configuration not stated), in assay [1], the cell count worked out at 344. Besides, the inhibition was -3.9% (inactive) in assay [1], -2.6% (inactive) in assay [3], 8.84% (inactive) in assay [7] and 26.1% (inactive) in assay [8]. The inhibition of aggregation in assay [2] is -17.9% (inactive). Also, the nuclei count in assay [2] worked out at 106%; in assay [3] it was 100%. Also, the fluorescence slope is -0.243 (inactive) in assay [4] and 0.00607 (inactive) in assay [6]. In assay [5], the NADPH fluorescence slope is -5.1e-06 (inactive).
Take `Cc1noc(C)c1COc1cccc(C(=O)Oc2ccc3c(c2)OCO3)c1`: the cell count in assay [1] turned out to be 329. Besides, the inhibition in assay [1] is -9.6% (inactive); in assay [3] it was 1.2% (inactive); in assay [7], 8.11% (inactive); in assay [8] it was 15.8% (inactive). Moreover, the inhibition of aggregation in assay [2] was 4.3% (inactive). In addition, the nuclei count in assay [2] stood at 80.2%; in assay [3] it was 100%. Also, the fluorescence slope in assay [4] is -0.567 (inactive); in assay [6], 0.00685 (inactive). In addition, in assay [5], the NADPH fluorescence slope is -2.5e-05 (inactive).
Take `COc1ccccc1C(=O)n1nc(-c2ccccc2)nc1N`: the cell count in assay [1] was determined as 354. The inhibition in assay [1] was -3.3% (inactive); in assay [3], -55.5% (inactive); in assay [7] it was 15.7% (inactive); in assay [8], 11.1% (inactive). Further, the inhibition of aggregation in assay [2] was 9.7% (inactive). Moreover, the nuclei count came out at 101% in assay [2] and 119% in assay [3]. In addition, the fluorescence slope in assay [4] was -0.619 (inactive); in assay [6], 0.00374 (inactive). The NADPH fluorescence slope in assay [5] was -2.9e-05 (inactive).
`COCCNC(=O)c1ccc2c(c1)nc(C)n2-c1cccc(F)c1`: the cell count in assay [1] was found to be 292. Also, the inhibition in assay [1] is 19.4% (inactive); in assay [3], -16.6% (inactive); in assay [7], 15.5% (inactive); in assay [8], 17.5% (inactive). For the same molecule, the inhibition of aggregation in assay [2] was -2% (inactive). For the same molecule, the nuclei count in assay [2] amounted to 99.8%; in assay [3], 98.7%. In addition, the fluorescence slope in assay [4] was -0.572 (inactive); in assay [6] it was 0.00562 (inactive). Moreover, the NADPH fluorescence slope in assay [5] was -3.3e-05 (inactive).

Usually inhibition stands for the relative decrease from the control value, in per cent.
